Experiment [1] addresses T1, Adrenergic receptor alpha (Rattus norvegicus) (UniProt P15823+P23944+P43140+P22086+P19328+P22909). Nature of the experiment: Ratio of maximum contraction of rat aorta elicited versus that elicited by noradrenaline (defined as intrinsic activity). Format: functional, tissue-based. The gist of the method: (§1)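 Helical strips of rat aorta (1.5–2 cm × 3–4 mm) were held in Krebs-Henseleit at 37 °C, gassed with 95% O2/5% CO2, at 2 g resting tension, and equilibrated about 2 h. Cumulative contraction curves were recorded isometrically, first for norepinephrine, then after washout and 1 h rest for the test agonist. pD2 (−log ED50) was derived by the Ariens–Van Rossum method. Intrinsic activity is the compound's maximum response divided by the norepinephrine maximum.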

The target of experiment [2] is T1, Adrenergic receptor alpha (Rattus norvegicus). Nature of the experiment: Binding affinity to alpha adrenergic receptors in rat aorta. It is filed as tissue-based. The method in brief: as §1
The nature of experiment [3]: Intrinsic activity of the compound, which is expressed as the ratio of the maximum response to the maximum response to norepinephrine. It is filed as functional. The gist of the method:
as §1

Each structure is given as a SMILES string.

The results in this text go back to ChEMBL document CHEMBL1121471, “Synthesis and structure-activity relationships among alpha-adrenergic receptor agonists of the phenylethanolamine type” (J Med Chem, 1980).

For the compound `CC(C)c1ccc(C(O)CN)cc1O` (stereo not drawn), the Ratio in experiment [1] came to 0.7. In experiment [2], this compound came in with a pD2 of 5.

Turning to `NC[C@H](O)c1ccc(O)c(O)c1`, in experiment [1], the Ratio came out at 1. Further, the pD2 in experiment [2] came out at 8.8.

Regarding `NCC(O)c1ccc(O)c(F)c1` (stereo not drawn), in experiment [1], the Ratio stood at 1. The pD2 in experiment [2] worked out at 6.78.

Consider `NCC(O)c1ccc(O)c(Cl)c1` (stereo not drawn), for which the Ratio in experiment [1] stood at 1. The pD2 in experiment [2] came to 5.85.

As to `NCC(O)c1ccc(Cl)c(O)c1` (stereo not drawn), the Ratio in experiment [1] worked out at 1.1. The same compound yielded a pD2 in experiment [2] of 6.35.

In the case of `NCC(O)c1ccc(O)c(C2CCCCC2)c1` (stereo not drawn), in experiment [1], the Ratio came out at 1.1. Also, the pD2 in experiment [2] is 6.73.

For the compound `NCC(O)c1ccc(O)c(Br)c1` (stereo not drawn), the Ratio in experiment [1] is 1.1. Moreover, the pD2 in experiment [2] amounted to 5.57.

As to `CCc1cc(C(O)CN)ccc1O` (stereo not drawn), in experiment [1], the Ratio was 0.9. In experiment [2], the pD2 is 6.09.

Turning to `CS(=O)(=O)Nc1ccc(C(O)CN)cc1O` (stereo not drawn), the Ratio in experiment [1] turned out to be 0.8. In addition, the pD2 in experiment [2] was 3.2.

Take `COc1cc(C(O)CN)ccc1O` (stereo not drawn): in experiment [1], the Ratio amounted to 1.1. In experiment [2], this compound yielded a pD2 of 6.23.

`NCC(O)c1ccc(O)c(I)c1` (stereo not drawn): the Ratio in experiment [1] turned out to be 0.9. The pD2 in experiment [2] was 5.5.

Turning to `NCC(O)c1ccc(I)c(O)c1` (stereo not drawn), in experiment [1], the Ratio worked out at 0.9. The pD2 in experiment [2] was 4.99.

For `NCC(O)c1ccc(C2CCCCC2)c(O)c1` (stereo not drawn), the Ratio in experiment [1] turned out to be 0.7. This compound also showed a pD2 in experiment [2] of 4.86.

On to `Cc1ccc(C(O)CN)cc1O` (stereo not drawn), for which the Intrinsic in experiment [3] was 1.3. Besides, the pD2 in experiment [2] amounted to 5.66.

Consider `NCC(O)c1ccc(O)cc1` (stereo not drawn), for which the Ratio in experiment [1] was determined as 1.1. In addition, in experiment [2], the pD2 is 6.08.

Take `NCC(O)c1ccc(Br)c(O)c1` (stereo not drawn): the Ratio in experiment [1] worked out at 1. Further, the pD2 in experiment [2] came out at 5.58.

`CC(C)c1cc(C(O)CN)ccc1O` (stereo not drawn): in experiment [1], the Ratio stood at 1.2. In experiment [2], the pD2 was 6.53.

For the compound `NCC(O)c1cccc(O)c1` (stereo not drawn), the Ratio in experiment [1] was 1. In experiment [2], the pD2 came out at 8.21.

Regarding `COc1ccc(C(O)CN)cc1O` (stereo not drawn), in experiment [1], the Ratio was 1. In experiment [2], this compound yielded a pD2 of 4.97.

Regarding `COC(=O)c1cc(C(O)CN)ccc1O` (stereo not drawn), in experiment [1], the Ratio was 0.9. In experiment [2], this compound returned a pD2 of 4.85.

`CS(=O)(=O)Nc1cc(C(O)CN)ccc1O` (stereo not drawn): the Ratio in experiment [1] is 1.1. Further, the pD2 in experiment [2] stood at 7.19.

`Cc1cc(C(O)CN)ccc1O` (stereo not drawn): the Ratio in experiment [1] was 1. Also, in experiment [2], the pD2 is 5.96.

On to `NCC(O)c1ccc(O)c(C(=O)O)c1` (stereo not drawn), for which the Ratio in experiment [1] is 1. This compound also returned a pD2 in experiment [2] of 4.07.

As to `CCc1ccc(C(O)CN)cc1O` (stereo not drawn), the Ratio in experiment [1] turned out to be 1.1. The compound further had a pD2 in experiment [2] of 5.2.
